Test results from publication PMC6510378 (Clinical and Translational Science, 2019).

Experiments:
MAD study part 2 = assay type: in vivo, human
Summary of the method: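 Healthy young non-Japanese adults, open-label oral dosing. 0.7 or 2 mg was given as a single dose on day 1, then after a 6-day washout once daily. 0.4 mg was given once daily on days 1–14. 0.2 mg followed a 3 mg loading dose on day 1, days 2–14. PK doses were given fasted 10 h, with no food for 4 h. Plasma drug was measured by validated HPLC-MS/MS, with below-limit values set to zero. AUClast was reported where AUCinf was not calculable.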

11β‐HSD2 = biological target: T1, 11β‐HSD2 (Homo sapiens, UniProt P80365); test: Urine 11β-HSD2 activity; assay type: in vivo; conditions: up to 50 mg q.d. for 14 days
T1 sequence (P80365 1-405): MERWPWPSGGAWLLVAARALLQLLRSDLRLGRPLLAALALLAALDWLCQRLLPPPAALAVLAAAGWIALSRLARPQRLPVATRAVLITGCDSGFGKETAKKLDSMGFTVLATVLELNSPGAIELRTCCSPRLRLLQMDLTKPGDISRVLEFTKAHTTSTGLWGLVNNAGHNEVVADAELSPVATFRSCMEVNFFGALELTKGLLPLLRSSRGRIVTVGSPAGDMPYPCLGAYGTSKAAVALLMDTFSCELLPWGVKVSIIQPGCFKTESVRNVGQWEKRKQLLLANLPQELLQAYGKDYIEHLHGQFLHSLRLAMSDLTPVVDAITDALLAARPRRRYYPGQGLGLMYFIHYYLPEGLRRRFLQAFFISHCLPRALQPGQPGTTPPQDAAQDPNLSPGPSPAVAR
Summary of the method: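 Renal 11β-HSD2 activity was taken as the urinary cortisol/cortisone ratio. Subjects were healthy young Japanese, young non-Japanese and elderly non-Japanese adults on oral placebo or drug (10, 20 or 50 mg), single dose day 1 then once daily on days 5–18. The ratio was assessed on days 1 and 18.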

[1] = MAD part 2, day 1 single dose 0.7 mg, young non-Japanese, n=6
[2] = MAD part 2, day 1 single dose 2 mg, young non-Japanese, n=2
[3] = MAD part 2, last day of q.d. 14 days 0.4 mg, young non-Japanese, n=2
[4] = MAD part 2, last day of q.d. 14 days 0.4 mg, young non-Japanese, n=4
[5] = MAD part 2, last day of q.d. 14 days 0.7 mg, young non-Japanese, n=1
[6] = MAD part 2, last day of q.d. 14 days 0.7 mg, young non-Japanese, n=6
[7] = MAD part 2, last day of q.d. 14 days 2 mg, young non-Japanese, n=4
[8] = MAD part 2, last day of q.d. 14 days 2 mg, young non-Japanese, n=5

Cn1c(-c2ccc(C(N)=O)cc2F)nnc1C(C)(C)Oc1c(F)cc(Cl)cc1F [ASP3662]
steady state after 14 days of q.d. dosing (MAD study part 2; 0.2 and 0.4 mg, despite 3‐mg loading dose in 0.2‐mg group): not fully reached
AUCinf (AUClast values presented, footnote a), Mean (SD) (MAD study part 2; [1]): 0.2437 (0.4421) ng·hour/mL
AUCinf (AUClast values presented, footnote a), Median (MAD study part 2; [1]): 0.01242 ng·h/mL
AUCinf (AUClast values presented, footnote a), Min–max (MAD study part 2; [1]): 0 to 1.11 ng·h/mL
CL/F, Mean (SD) (MAD study part 2; [2]): 42.21 (6.917) L/hour
CL/F, Median (MAD study part 2; [2]): 42.21 L/h
CL/F, Min–max (MAD study part 2; [2]): 37.3 to 47.1 L/h
VzF, Mean (SD) (MAD study part 2; [2]): 5,472 (1,378) L
VzF, Median (MAD study part 2; [2]): 5,472 L
VzF, Mean (SD) (MAD study part 2; [3]): 2,516 (45.89) L
VzF, Median (MAD study part 2; [3]): 2,516 L
VzF, Min–max (MAD study part 2; [3]): 2,484–2,549 L
CL/F, Mean (SD) (MAD study part 2; [4]): 10.83 (0.7639) L/hour
CL/F, Median (MAD study part 2; [4]): 10.83 L/h
CL/F, Min–max (MAD study part 2; [4]): 9.90 to 11.8 L/h
Ctrough, Mean (SD) (MAD study part 2; [4]): 1.072 (0.1719) ng/mL
Ctrough, Median (MAD study part 2; [4]): 1.053 ng/mL
Ctrough, Min–max (MAD study part 2; [4]): 0.918 to 1.26 ng/mL
VzF, Mean (SD) (MAD study part 2; [5]): 3,677 (NC) L
VzF, Median (MAD study part 2; [5]): 3,677 L
VzF, Min–max (MAD study part 2; [5]): 3,677–3,677 L
CL/F, Mean (SD) (MAD study part 2; [6]): 11.44 (2.349) L/hour
CL/F, Median (MAD study part 2; [6]): 11.34 L/h
CL/F, Min–max (MAD study part 2; [6]): 7.45 to 14.2 L/h
Ctrough, Mean (SD) (MAD study part 2; [6]): 1.389 (0.3190) ng/mL
Ctrough, Median (MAD study part 2; [6]): 1.234 ng/mL
Ctrough, Min–max (MAD study part 2; [6]): 1.10 to 1.83 ng/mL
VzF, Mean (SD) (MAD study part 2; [7]): 1,231 (547.6) L
VzF, Median (MAD study part 2; [7]): 1,165 L
VzF, Min–max (MAD study part 2; [7]): 715–1,880 L
CL/F, Mean (SD) (MAD study part 2; [8]): 9.41 (1.208) L/hour
CL/F, Median (MAD study part 2; [8]): 9.139 L/h
CL/F, Min–max (MAD study part 2; [8]): 8.23 to 11.4 L/h
Ctrough, Mean (SD) (MAD study part 2; [8]): 3.493 (1.166) ng/mL
Ctrough, Median (MAD study part 2; [8]): 3.437 ng/mL
Ctrough, Min–max (MAD study part 2; [8]): 1.80 to 5.03 ng/mL
change in urinary cortisol to cortisone ratio relative to PBO (11β‐HSD2): no noteworthy changes
